Measured values collected from several papers.
Lines come from different studies, so protocols differ.
Target: Calcium/calmodulin-dependent protein kinase type 1 (CAMK1, Homo sapiens, UniProt Q14012)

| SMILES | read-out | action | method | concentration | notes | quantity | value |
| --- | --- | --- | --- | --- | --- | --- | --- |
| Cc1cc(O)c(-c2ccc([C@@H](C)CN(C)C)cc2)c2c1[nH]c(=O)c1sccc12 | cell-free assay | inhibitor | – | 0.1 µM | lysate | inhibition | 2.27% |
| C=CC(=O)N1CCC([C@@H]2CCNc3c(C(N)=O)c(-c4ccc(Oc5ccccc5)cc4)nn32)CC1 | enzyme activity | inhibitor | – | 1 µM | – | inhibition | 7% |
| Cc1ccc(NC(=O)c2ccnc(C(F)(F)F)c2)cc1-c1cc(OCCO)nc(N2CCOCC2)c1 | binding | – | – | 1 µM | – | remaining binding | 100% |
| CCCCC(=O)Nc1ccc(-c2ccc3ncn(CCC)c(=O)c3c2)cn1 | binding | – | competition with immobilised ligand | 0.5 µM | – | remaining binding | 88% |
| CC#CC(=O)N1CCC[C@H]1c1nc(-c2ccc(C(=O)Nc3ccccn3)cc2)c2c(N)nccn12 | enzyme activity | inhibitor | – | 1 µM | – | inhibition | 26% |
| C[C@H]1CC[C@H](n2c3cnccc3c3cnc(Nc4ccc5c(n4)CCN(C(=O)CO)C5)nc32)CC1 | cell-free assay | – | – | 1 µM | – | remaining signal | 45% |
| COc1ccc2oc(-c3ccc4nc(N)oc4c3)c/c(=N\c3ccccc3NC(=O)CCN)c2c1 | binding | – | – | 1 µM | – | remaining binding | 70% |
| C1=C/COCc2cc(ccc2OCCN2CCCC2)Nc2nccc(n2)-c2cccc(c2)COC/1 | binding | – | – | 0.1 µM | – | remaining binding | 65% |
